Source: ChEMBL document CHEMBL3826914, “Selective photodepletion of malignant T cells in extracorporeal photopheresis with selenorhodamine photosensitizers” (Bioorg Med Chem, 2016)
pEC50: −log10 of the molar value. Active and inactive are the calls of the source. The rule behind the calls is not given here.

Key:
[1] = Drug extrusion in human CD8 positive cells assessed as change in mean fluorescence intensity at 5 x 10^-8 M preincubated for 20 mins followed by growth in photosensitizer-free media for 30 mins by flow cytometric analysis relative to control; type: cell-based; conditions: 0.5 h, 0.05 µM
HuT78 [2] = assay: Drug uptake in GFP expressing human HUT78 cells co-cultured with non-stimulated human PBMC cells assessed as change in mean fluorescence intensity at 7.5 x 10^-8 M after 20 mins followed by growth in photosensitizer-free media for 30 mins by flow cytometric analysis relative to control; type: cell-based; conditions: hut78, 0.5 h, 0.075 µM
[3] = Drug uptake in SEB-stimulated human CD25 positive cells assessed as mean fluorescence intensity at 5 x 10^-8 M preincubated for 20 mins followed by growth in photosensitizer-free media for 30 mins by flow cytometric analysis relative to control; conditions: 0.5 h, 0.05 µM
ABCB1 [4] = assay: Permeability from basolateral to apical side in dog MDCK2-MDR1 cells expressing ABCB1 at 5 uM after 30 mins in absence of compound 15 by LC-MS/MS analysis; type: ADME, cell-based, Canis lupus familiaris, MDCK-II; conditions: MDCK-MDR1, read-out: permeability
Outline: (§1)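 MDR1-transfected MDCKII cells (passage 16–42) were seeded at 50,000 cells cm^-2 on Transwell filters and used on day 6. Monolayers were rinsed in DPBS with 10^-2 M HEPES, pH 7.4, at 37 °C. They were preincubated 30 min in 4.3 mg/mL BSA/DPBSH with or without 5×10^-6 M P-gp inhibitor. 5 μM dye was added apically or basolaterally and samples taken after 1 h at 37 °C with nutation. Quantitation was by LC-MS/MS; P_passive is the mean of P_AB and P_BA under full inhibition. Mean ± SD.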

[5] = (§2) Phototoxicity human CD3 positive cells co-cultured with GFP expressing human HUT78 cells assessed as cell survival at 7.5 x 10^-8 M preincubated 20 mins in photosensitizer media followed by growth in photosensitizer-free media for 30 mins measured 18 hrs after exposure to 5 J/cm2 irradiation by FACS analysis; type: cell-based; conditions: read-out: Survival
Outline: (§3)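 Non-stimulated PBMCs from healthy donors (Ficoll-separated) were mixed 5:1 with GFP-transfected, sorted (>98%) HUT-78 cells. Cells took up 7.5×10^-8 M photosensitizer for 20 min, then spent 30 min in dye-free medium. They were exposed to 5 J cm^-2 light (600 nm LED) with rotation at 180 rpm. Survival was gated by FACS (GFP, CD3, CD4, CD8) 18 h later versus non-irradiated controls. Triplicate; mean ± SEM.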

ABCB1 [6] = assay: Permeability from apical to basolateral side in dog MDCK2-MDR1 cells expressing ABCB1 at 5 uM after 30 mins in presence of compound 15 by LC-MS/MS analysis; type: ADME, cell-based, Canis lupus familiaris, MDCK-II; conditions: MDCK-MDR1, with compound 15 (concentration not stated), read-out: permeability; outline: as §1
[7] = as §2, with “CD8” for “CD3”; type: cell-based; conditions: read-out: Survival; outline: as §3
[8] = Drug uptake in human HUT78 cell mitochondria by MTG-based bright field microscopic analysis; type: ADME
Outline: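 HUT-78 cells (5×10^5 in 0.5 mL medium) were incubated 15 min with 2×10^-7 M dye together with 5×10^-7 M MitoTracker Green. They were centrifuged and analysed by ImageStream imaging flow cytometry, with MTG excited at 488 nm (480–560 nm channel) and dye excited at 561 nm (642–745 nm channel). Colocalisation was given as the bright detail similarity score, mean ± SD over cells.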

[9] = Drug extrusion in SEB-stimulated human CD25 positive cells assessed as change in mean fluorescence intensity at 5 x 10^-8 M preincubated for 20 mins followed by growth in photosensitizer-free media for 30 mins by flow cytometric analysis relative to control; conditions: 0.5 h, 0.05 µM
[10] = Drug uptake in SEB-stimulated human CD25 negative cells assessed as mean fluorescence intensity at 5 x 10^-8 M preincubated for 20 mins followed by growth in photosensitizer-free media for 30 mins by flow cytometric analysis relative to control; conditions: 0.5 h, 0.05 µM
HuT78 [11] = assay: as §2, with “in” for “human CD3 positive cells co-cultured with”, “HUT78 cells co-cultured with human PBMC” for “HUT78”; type: functional; conditions: HuT78, light or radiation study, read-out: Survival; outline: as §3
[12] = Dark toxicity against human HUT78 cells assessed as reduction in cell viability preincubated for 1 hr in dark after 48 hrs by MTT assay; type: cell-based; conditions: read-out: LD50
Outline: (§4)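 HUT-78 cells in RPMI 1640 with 10% FBS, 1% HEPES and 1% penicillin-streptomycin were plated at 7.5×10^4 per well and grown 24 h. Dye was added to final 5×10^-8 to 5×10^-7 M, then 1 h in the dark. Plates were kept dark or irradiated with a 633 ± 2 nm dye laser at ~3.2 mW cm^-2 to 0.5, 1.0 or 2.0 J cm^-2. Medium was replaced, 48 h at 37 °C, then MTT read at 570 nm. Triplicate runs; EC50/LD50 by sigmoidal variable-slope fit.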

ABCB1 [13] = assay: Permeability from basolateral to apical side in dog MDCK2-MDR1 cells expressing ABCB1 at 5 uM after 30 mins in presence of compound 15 by LC-MS/MS analysis; type: ADME, cell-based, Canis lupus familiaris, MDCK-II; conditions: MDCK-MDR1, with compound 15 (concentration not stated), read-out: permeability; outline: as §1
HuT78 [14] = assay: Phototoxicity against human HUT78 cells assessed as reduction in cell viability preincubated for 1 hr in dark before exposure to 1 J/cm2 irradiation after 48 hrs by MTT assay; type: functional, cell-based; outline: as §4
HuT78 [15] = conditions: human, hut78, 0.5 h, 0.075 µM
HuT78 [16] = assay: Phototoxicity against human HUT78 cells assessed as reduction in cell viability preincubated for 1 hr in dark at 5 x 10^-8M before exposure to 0.5 to 2 J/cm2 irradiation after 48 hrs by MTT assay; type: functional, cell-based; outline: as §4
[17] = Drug extrusion in SEB-stimulated human CD25 negative cells assessed as change in mean fluorescence intensity at 5 x 10^-8 M preincubated for 20 mins followed by growth in photosensitizer-free media for 30 mins by flow cytometric analysis relative to control; conditions: 0.5 h, 0.05 µM
ABCB1 [18] = assay: Permeability from apical to basolateral side in dog MDCK2-MDR1 cells expressing ABCB1 at 5 uM after 30 mins in absence of compound 15 by LC-MS/MS analysis; type: ADME, cell-based, Canis lupus familiaris, MDCK-II; conditions: MDCK-MDR1, read-out: permeability; outline: as §1
HuT78 [19] = conditions: human, hut78, 0.5 h, 0.075 µM; remark: listed apart in the source
[20] = Drug extrusion in human CD3 positive cells assessed as change in mean fluorescence intensity at 5 x 10^-8 M preincubated for 20 mins followed by growth in photosensitizer-free media for 30 mins by flow cytometric analysis relative to control; type: cell-based; conditions: 0.5 h, 0.05 µM
[21] = Drug extrusion in human CD4 positive cells assessed as change in mean fluorescence intensity at 5 x 10^-8 M preincubated for 20 mins followed by growth in photosensitizer-free media for 30 mins by flow cytometric analysis relative to control; type: cell-based; conditions: 0.5 h, 0.05 µM
ABCB1 [22] = assay: Passive permeability in dog MDCK2-MDR1 cells expressing ABCB1 at 5 uM after 30 mins in presence of compound 15 by LC-MS/MS analysis; type: ADME, cell-based, Canis lupus familiaris, MDCK-II; conditions: MDCK-MDR1, with compound 15 (concentration not stated), read-out: permeability; outline: as §1
[23] = as §2, with “CD4” for “CD3”; type: cell-based; conditions: read-out: Survival; outline: as §3
[24] = Drug extrusion in SEB-stimulated human CD25 negative cells assessed as mean fluorescence intensity at 5 x 10^-8 M preincubated for 20 mins followed by growth in photosensitizer-free media for 30 mins by flow cytometric analysis relative to control; conditions: 0.5 h, 0.05 µM
[25] = Drug extrusion in SEB-stimulated human CD25 positive cells assessed as mean fluorescence intensity at 5 x 10^-8 M preincubated for 20 mins followed by growth in photosensitizer-free media for 30 mins by flow cytometric analysis relative to control; conditions: 0.5 h, 0.05 µM
[26] = N-octanol/water partition coefficient, logP of the compound at 23 degC after 1 hr by HPLC based shake flask method; type: physicochemical
Outline: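 Shake-flask method using 1-octanol: 3–5 min of mixing, then 1 h settling. Equilibration and measurement were at 23 °C, in triplicate.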

SMILES | Activity [1] [%] | Activity (HuT78 [2]) [%] | Flu intensity [3] [a.u.] | Papp B→A at 0.5 h, 5 µM (ABCB1 [4]) [×10⁻⁶ cm/s] | viability at 18 h, 0.075 µM [5] [%] | Papp A→B at 0.5 h, 5 µM (ABCB1 [6]) [×10⁻⁶ cm/s] | Activity [9] [%] | Flu intensity [10] [a.u.] | viability at 0.075 µM (HuT78 [11]) [%] | Papp B→A at 0.5 h, 5 µM (ABCB1 [13]) [×10⁻⁶ cm/s] | Flu intensity (HuT78 [15]) [a.u.] | Activity [17] [%] | Papp A→B at 0.5 h, 5 µM (ABCB1 [18]) [×10⁻⁶ cm/s] | Flu intensity (HuT78 [19]) [a.u.] | Activity [20] [%] | Activity [21] [%] | Papp at 0.5 h, 5 µM (ABCB1 [22]) [×10⁻⁶ cm/s] | Flu intensity [24] [a.u.] | Flu intensity [25] [a.u.] | logP [26] | further results
O=C(c1ccc(C2=c3cc4c5c(c3[Se]c3c2cc2c6c3CCCN6CCC2)CCC[N+]=5CCC4)s1)N1CCCCC1.[Cl-] | 69 | 55.7 | 7510 | 7.8 | 62.1 | 0.024 | 39.9 | 1450 | 3.9 | 0.48 | 4500 | 59.8 | 0.21 | 6800 | 54.6 | 59.1 | 0.2 | 580 | 4500 |  | viability at 18 h, 0.075 µM [7]: 78%; Drug uptake [8]: Active; CC50 at 48 h [12]: 730 nM; Activity (HuT78 [14]): Dose-dependent effect; pEC50 (HuT78 [14]; HuT78, light or radiation study): 7.15; Activity (HuT78 [16]): Active; viability at 18 h, 0.075 µM [23]: 63.3%
C[N+]1=c2cc3c(cc2C(C)(C)CC1)=C(c1ccc(C(=S)N2CCCCC2)s1)c1cc2c4c(c1[Se]3)CCCN4CCC2.[Cl-] | 51 | 28.2 | 43300 | 0.88 | 0.4 | 0.046 | 22 | 14100 | 0.7 | 0.032 | 36000 | 32.9 | 0.044 | 42000 | 36.8 | 37.7 | < 0.1 | 9500 | 33800 | 3.78 | 
CN1CCC(C)(C)c2cc3c(-c4ccc(C(=S)N5CCCCC5)s4)c4ccc(=[N+](C)C)cc-4[se]c3cc21.[Cl-] |  |  | 45800 |  |  |  |  | 10500 |  |  | 37600 |  |  | 39300 |  |  |  | 4800 | 32200 |  | Drug uptake [8]: Active
CN1CCC(C)(C)c2cc3c(-c4ccc(C(=O)N5CCCCC5)s4)c4ccc(=[N+](C)C)cc-4[se]c3cc21.[Cl-] |  |  | 5390 |  |  |  |  | 900 |  |  | 5270 |  |  | 15300 |  |  |  | 270 | 3110 |  | Drug uptake [8]: Active
CN1CCC(C)(C)c2cc3c(cc21)[Se]c1cc2c(cc1=C3c1ccc(C(=S)N3CCCCC3)s1)C(C)(C)CC[N+]=2C.[Cl-] | 57.5 | 34.6 | 14500 | 0.63 | 1.5 | 0.051 | 16.4 | 5400 | 5.6 | 0.013 | 11700 | 30.7 | 0.15 | 13800 | 40.1 | 42.8 | < 0.1 | 3700 | 12100 | 3.7 | 
CN1CCC(C)(C)c2cc3c(cc21)[Se]c1cc2c(cc1=C3c1ccc(C(=O)N3CCCCC3)s1)C(C)(C)CC[N+]=2C.[Cl-] | 76.2 | 43.1 | 10900 | 6.5 | 7.2 | 0.051 | 33.5 | 2500 | 2.4 | 0.4 | 6240 | 58 | 0.18 | 9130 | 51.3 | 53.3 | 0.2 | 1100 | 7300 | 3.42 | viability at 18 h, 0.075 µM [7]: 42.4%; viability at 18 h, 0.075 µM [23]: 1.1%
C[N+]1=c2cc3c(cc2C(C)(C)CC1)=C(c1ccc(C(=O)N2CCCCC2)s1)c1cc2c4c(c1[Se]3)CCCN4CCC2.[Cl-] | 79.6 | 47.1 | 33800 | 6.6 | 4.8 | 0.018 | 37 | 9300 | 1.24 | 0.28 | 20000 | 58.6 | 0.14 | 33200 | 52.7 | 54.1 | 0.1 | 3900 | 25000 | 3.51 | viability at 18 h, 0.075 µM [7]: 24.5%; viability at 18 h, 0.075 µM [23]: 0.37%
